Assay outcomes deposited in PubChem BioAssay by several laboratories.
In the library only some 2.2% were active in any assay of this set; here they are far more common.
CR mimetic SO = reduction of superoxide in aged yeast, primary screen, HTS; S. cerevisiae aged cells, superoxide DHE fluorescence; active compounds read low; superoxide response (% of plate mean), % at 10 µM; 330,000 tested, 0.18% active; AID 2690, 2010;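 active means superoxide response under a set limit, about three screen SD below normal, cut at about 65% in these data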;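 further: yeast aged for seven days with compound at 30 °C before DHE staining; 100% = average MFI of all compound-treated wells on the plate with controls excluded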
PglD inh = C. jejuni PglD acetyltransferase inhibitors, primary screen, biochemical, DTNB colorimetric, single point. purified PglD enzyme, DTNB colorimetric CoA detection. AID 602405, 2012. 360,000 tested, 0.098% active. inhibition, % at 12.5 µM. UDP-N-acetylbacillosamine N-acetyltransferase PglD (Campylobacter jejuni); in the data active means inhibition above about 16%, passing the limit was not always enough
rRNA inh HTS = reduced GFP signal of wild-type E. coli, primary screen, bacterial rRNA inhibitor project, GFP/RFP fluorescence, OD600, single point; 350,000 tested, 1.6% active; GFP signal change (wild-type ribosome), % (no concentration beside the values); E. coli WT GFP vs humanized-ribosome RFP mutants, 24 h; active compounds read low; DMSO median 0, no signal -100; AID 720706, 2013;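 active means significant combined selectivity score with lowered wild-type GFP, culture density cut under 30%, mutant RFP and density less affected; inactive means any of these conditions unmet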
Cneo AK release = Cryptococcus neoformans cell lysis inducers, primary screen, AK release luminescence, single concentration; C. neoformans lysis, adenylate kinase release luminescence, 4 h; normalised: neutral wells 0, clomiphene wells 100; lysis activity, % at 15 µM; AID 651654, 2012; 360,000 tested, 0.2% active;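 active means mean lysis activity across replicates of at least 80%, whatever share of replicates individually reach that level; inactive means mean lysis activity below 80%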
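Test system: log-phase Cryptococcus neoformans yeast cells; Quantity: yeast cell density of 5 × 10^6 cells/mL; Buffer or medium: YPD; Doses: single compound concentration per well; Timing: 4 h at 37 °C static, read 1 h later; Measured by: AK luminescence; Read-out basis: lysis from increased AK signal; Control set: Clomiphene as positive control.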
Mot1-301 SUMO = yeast Mot1-301 growth rescue at high temperature, primary screen, SUMOylation pathway inhibitor project, S. cerevisiae, ATP luminescence, 38.5C; S. cerevisiae Mot1-301 growth rescue; percent above DMSO median, 100 means doubled; growth rescue, % at 18.8 µM; 320,000 tested, 1% active; AID 2716, 2010;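 active means every valid replicate shows activation above 250% relative to neutral control wells; inactive means the rest, any valid replicate at or below 250%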;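 further: OY570 slx delta 5 strain wells were the positive control but not used for scaling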
An asterisk follows results filed as active; x = not tested or not shown.

SMILES	CR mimetic SO	PglD inh	rRNA inh HTS	Cneo AK release	Mot1-301 SUMO
Cc1cc(NCCCN2CCOCC2)n2ncc(-c3ccccc3)c2n1	99	5	x	-7	159
C[C@@H]1CCCCO[C@@H](CN(C)Cc2ccc(Cl)c(Cl)c2)[C@@H](C)CN([C@@H](C)CO)C(=O)c2cc(NC(=O)C3CCCCC3)ccc2O1	x	7	4	1	x
CCn1c(SCC(=O)N/N=C\c2ccccc2OCC(=O)O)nnc1-c1ccc(Cl)cc1	95	-5	9	1	34
C[C@H]1CCCCO[C@H](CN(C)C(=O)c2ccncc2)[C@@H](C)CN([C@@H](C)CO)C(=O)c2cc(NC(=O)Cc3ccccc3)ccc2O1	x	-3	-1	113*	x
COc1ccc(C2CC(c3ccccc3O)=NN2c2ccccc2)cc1 (stereo not given)	97	x	-21*	x	14
O=C(NC1CCCCC1)N1CC(=O)N2[C@@H](CO)[C@H](c3ccc(/C=C/c4ccccc4)cc3)[C@@H]2C1	x	x	-9	x	x
COc1ccc(CN(C)C[C@@H]2Oc3c(NC(=O)Nc4ccc(F)cc4)cccc3C(=O)N([C@H](C)CO)C[C@H]2C)cc1	x	-3	-9	1	x
O=C(NCCc1c[nH]c2ccccc12)C(=O)NCC1OCCCN1S(=O)(=O)c1ccc(F)cc1 (stereo not given)	102	x	-18*	x	1
CC(C)c1cn(CC[C@@H]2CC[C@H](NS(=O)(=O)c3ccccc3)[C@H](CO)O2)nn1	x	2	1	-2	x
O=C(NCCOc1ccccc1)c1ccccc1Cl	101	8	13	0	-1
O=C(O)C(Cc1ccccc1)n1cccc1 (stereo not given)	98	0	x	-1	3
COc1ccc(S(=O)(=O)N2CCC3(CC2)CN(C(=O)CN(C)C)[C@@H](CO)c2c3c3ccc(OC)cc3n2C)cc1	x	x	0	x	x
CCOC(=O)c1sc2ncn(C(C)C(=O)OCC)c(=O)c2c1C (stereo not given)	77	-1	x	2	15
Cc1cccc(-n2c(C)cc(C(=O)NC3CCCCC3)c2C)c1	111	-1	x	2	-4
Cc1csc2c(N3CCN(C(=O)Nc4ccccc4)CC3)ncnc12	98	9	-28*	2	2
Cc1ccc(C(=O)COC(=O)c2ccc(O)cc2)cc1	98	x	-27*	x	1
O=C(Nc1ccc(Cl)c(S(=O)(=O)N2CCOCC2)c1)c1ccc2c(c1)OCO2	97	0	-23*	-1	6
CCCNC(=O)CCc1cc(C(C)(C)C)c(O)c(C(C)(C)C)c1	93	x	3	x	0
CC(=O)N(C)C[C@H]1Oc2cc(C#Cc3ccncc3)ccc2S(=O)(=O)N([C@@H](C)CO)C[C@H]1C	x	-2	-1	-4	x
O=C(Nc1ccc2c(c1)OCCO2)C1CCN(S(=O)(=O)c2ccc3c(c2)OCCO3)CC1	104	-3	-32*	1	-7
CCn1c(=O)c(C(=O)NNC(=O)c2ccc(Cl)cc2Cl)c(O)c2ccccc21	74	5	8	-3	0
CCCC#Cc1cnc2c(c1)C(=O)N([C@H](C)CO)C[C@H](C)[C@@H](CN(C)C(=O)C1CCCCC1)O2	x	x	2	x	x
C[C@H](CO)N1C[C@H](C)[C@@H](CN(C)Cc2ccccc2C(F)(F)F)OCc2ccccc2-c2c(n(C)c3ccccc23)C1=O	x	x	3	x	x
C[C@@H]1CCCCO[C@H](CN(C)S(=O)(=O)c2cn(C)cn2)[C@@H](C)CN([C@H](C)CO)C(=O)c2cc(NC(=O)Nc3ccc(C(F)(F)F)cc3)ccc2O1	x	-1	-2	2	x
Cc1ccccc1C(=O)NC(CC(C)C)C(=O)Nc1ccc(S(N)(=O)=O)cc1 (stereo not given)	109	x	-24*	x	x
SMILES	CR mimetic SO	PglD inh	rRNA inh HTS	Cneo AK release	Mot1-301 SUMO
CN(C)C(=O)[C@@H]1[C@@H](CO)[C@@H]2Cn3c(ccc(-c4ccccc4)c3=O)[C@@H]2N1C(=O)c1ccccn1	x	4	2	2	x
C=CCn1c(SCC(=O)c2ccc(O)c(O)c2)nnc1-c1cccc(Cl)c1	77	0	-18	1	-7
C[C@H](CO)N1C[C@H](C)[C@@H](CN(C)Cc2ccc(-c3ccccc3)cc2)Oc2c(NC(=O)CCC(F)(F)F)cccc2C1=O	x	x	3	x	x
CN(Cc1ccno1)Cc1cn(C)nc1-c1ccc(Oc2ccccc2)cc1	83	x	-34*	x	-6
Cc1cc(S(=O)(=O)N(Cc2ccc(F)cc2)CC2CCCO2)ccc1-n1cnnn1 (stereo not given)	96	2	-21*	0	-8
CCOc1ccc(OCC)c(NC(=O)CSc2nc3cccnc3n2C)c1	102	-2	-33*	-2	-16
Cc1ccc(Cl)cc1N1CCN(Cc2cc(=O)n3ccsc3n2)CC1	100	x	-29*	x	-2
S=C(NCc1ccco1)Nc1ccc(Br)cc1Cl	107	x	-37*	x	32
COc1ccc(/C=N\NC(=O)c2ccccc2F)cc1COc1ccc(F)cc1F	98	-4	-4	-2	24
COc1cccc(S(=O)(=O)Nc2ccc3c(c2)[C@H]2C[C@H](CC(=O)NCc4cccc(F)c4)O[C@@H](CO)[C@H]2O3)c1	x	3	-5	94*	x
CCCNC(=O)Nc1ccc2c(c1)C(=O)N(C)C[C@@H](OC)[C@@H](C)CN(C(=O)CC)[C@H](C)CO2	x	-3	2	91*	x
CNC(=O)c1c[nH]n2c(=O)c(Cc3ccccc3F)c(C)nc12	106	-5	0	-2	-3
CN1CCN(C(=O)C[C@@H]2CC[C@@H]3[C@H](COC[C@@H](O)CN3C(=O)Cc3ccccc3)O2)CC1	x	0	0	0	x
O=C1c2ccccc2C(c2nnnn2Cc2ccccc2)N1CCc1ccccc1F (stereo not given)	x	x	-21*	x	x
CC(=O)SC(C[N+](=O)[O-])c1cn(C(C)=O)c2ccccc12 (stereo not given)	104	x	x	x	404*
CCN(CC)c1ccc(C=C2C(=O)OC(C)(C(C)(C)C)OC2=O)cc1 (stereo not given)	82	-1	11	15	0
Fc1ccccc1Cn1cc(C(=S)N2CCOCC2)c2ccccc21	70	-3	-20	12	-27
COc1ccccc1S(=O)(=O)N[C@H]1CC[C@@H](CCn2cc(C3CCCC3)nn2)O[C@H]1CO	x	x	-3	x	x
S=C(Nc1ccc(Nc2ccccc2)cc1)Nc1ccccn1	111	x	-32*	x	23
O=C1/C(=C/c2ccc(O)cc2)SC(=S)N1CC1CCCO1 (stereo not given)	93	x	-24*	x	131
CN(C)CCN(C(=O)c1ccc2c(c1)CCCC2)c1nc2c(F)cccc2s1	104	3	-18*	-2	145
